Only some compounds are listed: those with a hit (about 2.5% of all), similar ones and a draw of the others.
T cell modulator: T cell immune modulators affecting CD8 T cell-vesicle binding; 2C CD8+ T cell-vesicle binding, flow cytometry; active compounds read low; response (vesicle binding), % at 7 µM; actives 0.068% (n = 330,000); AID 2052;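 active means response, share of CD8 T cells binding vesicles, and their 90th percentile fluorescence all below set limits, cut at about 80% in these data, passing the limit was not always enough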;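 further: values below 100% mean blocked vesicle binding to the CD8+ T cells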
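incubation = binding step 1.5 h, 37 °C, antibody labelling 20 min, ice | test system = 2C mouse CD8+ T cells | read-out basis = percent CD8+ FL2 mean versus row control | controls = Peptide-free naked vesicles (low) and QL9 vesicles with 0.7% DMSO vehicle (high) | detection = flow cytometry of vesicle-bound cells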
UCH37 DUB inh: inhibitors of human deubiquitinating enzyme UCH37 | purified proteasome/UCH37, Ub-AMC cleavage fluorescence | actives 0.33% (n = 330,000) | inhibition, % (concentration not given with the values) | Q9Y5K5;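 active means mean inhibition over replicate wells above about 20%, limit read from the data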;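 further: 0% = compound-free wells with enzyme and 100% = wells lacking proteasome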
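Material: Human UCH37 enzyme supplied as purified proteasome complex | Schedule: 30 min compound-proteasome preincubation then 25 min substrate reaction, room temperature | Detection: AMC fluorescence from Ub-AMC cleavage, excitation 355 nm, emission 460 nm | Benchmarks: Wells without proteasome as full block, compound-free enzyme plus substrate as uninhibited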
MEKK2mut PB1 HTS: signal of MEK5 binding to mutant human MEKK2 PB1 domain; bead flow cytometry, Alexa488-MEK5 binding to MEKK2 mutant; percent response, % at 10 µM; AID 1530; actives 0.35% (n = 290,000); in the data active means percent response above about 24%, passing the limit was not always enough
Rce1 inhib: inhibitors of yeast Ras-converting enzyme; Q03530; yeast membranes, quenched prenylated peptide cleavage fluorescence; calls only; actives 0.27% (n = 290,000); AID 2563;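 active means fall in fluorescence gain of 50% or more versus controls, with final raw signal at or below 3038400; inconclusive means same 50% fall but final raw signal above 3038400; inactive means fall in fluorescence gain under 50%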;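 further: plate controls were neutral control wells for no effect and wells lacking membranes for full effect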
MEKK2 WT-MEK5: raises or lowers MEK5 binding to wildtype human MEKK2 PB1 domain; actives 1.1% (n = 290,000); AID 1531; bead flow cytometry, Alexa488-MEK5 binding to MEKK2 WT; actives lie on both sides; binding response (% of control), % at 10 µM; Q9Y2U5; in the data active means binding response below about 67% or above about 130%; inconclusive means no clear call, values can overlap the other calls; inactive means in between
MEKK3 PB1 HTS: raises or lowers MEK5 binding to the human MEKK3 PB1 domain; Q99759; bead-based flow cytometry, Alexa488-MEK5 binding to MEKK3; actives lie on both sides; 0 = blocked by unlabeled MEK5, 100 = vehicle; binding response (% of control), % at 10 µM; actives 1.4% (n = 290,000); AID 1529;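 active means binding response more than 3 SD above or below the average of its plate-row segment, actives on both sides; inconclusive means wells at one plate position flagged as instrument error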;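 further: Alexa488 bead fluorescence after subtracting the streptavidin-only scavenger bead signal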
Target sequence (Q99759 whole entry, looked up, the tested form may be a part): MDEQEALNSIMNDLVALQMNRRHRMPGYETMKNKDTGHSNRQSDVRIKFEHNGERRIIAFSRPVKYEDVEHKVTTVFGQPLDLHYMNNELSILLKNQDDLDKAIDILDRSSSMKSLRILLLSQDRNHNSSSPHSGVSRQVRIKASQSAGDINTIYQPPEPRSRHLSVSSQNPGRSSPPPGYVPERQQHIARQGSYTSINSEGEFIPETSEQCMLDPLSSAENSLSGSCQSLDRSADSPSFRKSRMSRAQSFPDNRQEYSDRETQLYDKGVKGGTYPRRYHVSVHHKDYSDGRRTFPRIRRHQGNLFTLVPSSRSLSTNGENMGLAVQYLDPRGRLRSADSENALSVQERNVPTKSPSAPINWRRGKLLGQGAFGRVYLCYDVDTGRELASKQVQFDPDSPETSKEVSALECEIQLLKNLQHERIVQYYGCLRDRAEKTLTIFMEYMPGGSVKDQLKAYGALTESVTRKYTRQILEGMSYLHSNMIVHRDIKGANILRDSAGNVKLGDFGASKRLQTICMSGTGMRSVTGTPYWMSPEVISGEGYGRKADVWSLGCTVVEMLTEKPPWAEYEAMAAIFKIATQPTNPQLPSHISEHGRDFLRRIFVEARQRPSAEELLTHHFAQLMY
Active calls of the source: *; i = inactive; ? = inconclusive; . = no result shown; + = active, no number; ! = not confirmed by another sample; [ ] = dose if it differs, or a comment.

SMILES	T cell modulator	UCH37 DUB inh	MEKK2mut PB1 HTS	Rce1 inhib	MEKK2 WT-MEK5	MEKK3 PB1 HTS
O=C(CSc1ccccn1)NN=Cc1c[nH]c2ccccc12	.	10	.	.	.	.
CCN(CC)c1ccc(/C=C(\C#N)C(N)=O)cc1	.	.	-6	.	97	103
CC1CCc2c(sc(NC(=O)c3ccccc3C(=O)O)c2C#N)C1 (stereo not drawn)	143	1	-9	i	97	99
CC1CCCC(NC(=O)CSc2ccc(F)cc2)C1C (stereo not drawn)	128	1	-1	i	91	88
CCN(CC)CCNC(=O)c1ccc(NC(=O)c2cn(-c3ccc(F)cc3)nc2-c2cccc(OC)c2)cc1	82	3	51*	.	222*	108
O=[N+]([O-])c1ccc(-c2cnc(SCc3ccccc3Cl)[nH]2)cc1	167	0	12	i	98	103
Cc1ccc(C=NNC(=O)c2nc3nc(C)cc(C)n3n2)cc1	.	5	.	.	.	.
O=C(COc1ccc(Br)cc1)Nc1ccccc1N1CCCC1	163	28*	0	i	107	107
NC(N)=NC(=O)c1nc(Cl)c(N)nc1N	100	-31	4	+!	94	97
CC(=O)N1CCc2cc(S(=O)(=O)NCCC(=O)N3CCc4ccccc4C3)ccc21	426	1	2	i	102	100
Cc1cccc(-c2nnc(SCc3ccc(C#N)cc3)n2Cc2ccco2)c1	360	-1	5	+	102	109
COc1ccc(C=NN=C(N)c2nonc2N)cc1OC	.	11	.	.	.	.
CCOc1ccc2c(C)c(C)c(=O)oc2c1OCC	357	-34	2	i	93	94
CC1CCN(CCCNC(=O)c2cc3c(Cl)nc4ccccc4c3s2)CC1	555	3	26	i	154*	105
O=C(O/N=C\c1ccc(N2CCCCC2)c([N+](=O)[O-])c1)c1cccc(C(F)(F)F)c1	216	.	11	+	101	103
CCN1CCc2c(OCC(=O)Nc3cccc(C)c3C)cccc2C1=O	67*	0	-3	i	98	94
CCN(CC)CCCN(Cc1cc2cc3c(cc2[nH]c1=O)OCO3)C(=S)NCCCN(C)C	495	-146	6	+	105	100
C=C(C)CNC(=S)NN=Cc1ccc(N2CCOCC2)cc1	.	-198	.	.	.	.
NCCNc1cc(N2CCCC2)ccc1[N+](=O)[O-]	188	10	-1	i	105	101
Cn1c(=O)c2c(nc(NCC3CCCO3)n2Cc2ccccc2)n(C)c1=O (stereo not drawn)	829	26*	4	i	105	106
COc1ccc(S(=O)(=O)N(CC(=O)N2CCCC2)Cc2ccccc2)cc1	136	-4	3	+	100	101
O=C(COC(=O)C1CC(=O)N(c2ccc3c(c2)OCCO3)C1)NC1CCCc2ccccc21 (stereo not drawn)	480	22*	0	i	100	101
Cc1ccc(-c2nc(CN3CCCCC3)cc(CN3CCCCC3)c2O)cc1	353	-333	-11	+	96	103
Cc1ccc(-c2nc(Nc3ccc(N4CCOCC4)cc3)c3ccccc3n2)cc1	304	.	8	+	133	102
CCn1c(CNc2cccc(C(F)(F)F)c2)n[nH]c1=S	225	32*	-8	i	95	96
SMILES	T cell modulator	UCH37 DUB inh	MEKK2mut PB1 HTS	Rce1 inhib	MEKK2 WT-MEK5	MEKK3 PB1 HTS
Cc1sc2nc(CN3CCOCC3)nc(Cl)c2c1C	531	2	1	i	101	102
Nc1ccc(C(=O)NN=Cc2ccc(OC(=O)c3ccccc3Cl)cc2)cc1	.	3	.	.	.	.
CC1(c2nnc(Cc3ccccc3)o2)CC(c2ccncc2)=NO1 (stereo not drawn)	.	21*	3	i	101	105
O=C(O)CNc1ccccc1C(=O)O	75	-185	0	+	104	104
CSCCC(NC(=O)c1ccccc1)C(=O)NN=C(C)Cc1ccccc1 (stereo not drawn)	.	4	.	.	.	.
O=C(C(=NO)n1cncn1)c1ccc(Br)cc1Br	.	2	.	.	.	.
CC(C)c1c(C(=O)N/N=C/c2cccc3ccccc23)nnn1-c1nonc1N	226	.	0	+	100	101
O=C(COC(=O)C1CC1)NC(=O)c1ccccc1	293	4	.	.	.	.
CCC(C)C(C)=NNC(=O)C1COc2ccccc2O1 (stereo not drawn)	.	3	.	.	.	.
CCc1ccc(C(C)=NNc2cc(Cl)nc(C)n2)cc1	.	8	.	.	.	.
COc1ccc(-c2cc(C(F)(F)F)n3nc(C(=O)NCc4ccco4)cc3n2)cc1	120	-76	6	i	99	103
COC(=O)c1[nH]c2cccc(OC)c2c1NC(=O)CCN1CCSCC1	262	-24	4	i	102	105
COCCn1cc(C(=O)NCCN(C)C)c2c3ccccc3n(C)c2c1=O	168	-128	5	+	108	102
CN(C)c1ccc(C2N(c3ccc(F)cc3)C(=O)C3CCCN32)cc1 (stereo not drawn)	240	7	19	i	18*	92
Cc1ccc(S(=O)(=O)N2CCN(C(=O)c3cc4c(C)nn(-c5ccccc5C)c4s3)CC2)cc1	495	-1	3	i	105	108
O=S1(=O)CCC(=NO)c2ccccc21	.	2	.	.	.	.
CC1=Nc2cc([N+](=O)[O-])ccc2NC(C)(C)C1	152	7	4	i	97	99
NC(=O)c1sc2nc(N3CCCCC3)c3c(c2c1N)CCCC3	546	-35	-3	+	94	93
C=C(C)C1(O)OC(=O)C=C1OC (stereo not drawn)	287	.	3	+	100	108
CN(C)CCCNS(=O)(=O)c1ccc(N2CCC(c3ccc(Cl)cc3)=N2)cc1	505	.	22	?	162*	99
Cn1c(N)c(C#N)c2c(c1=S)CSC(C)(C)C2	208	6	1	i	102	102
CN1c2ccccc2-c2nc3ccccc3n2C1c1ccncc1 (stereo not drawn)	545	.	3	+	110	106
COCc1cc(C)n(CC(=O)NC(C)c2ccccc2)c(=O)c1C#N (stereo not drawn)	326	-81	3	i	102	103
OC12CCCCC1C(c1ccc3c(c1)OCO3)N(Cc1ccc(F)cc1)CC2 (stereo not drawn)	247	29*	10	i	113	109
Cn1c(=O)n(Cc2ccc(Cl)cc2)c(=O)c2c1nc1n2CCN1Cc1ccco1	312	7	5	i	113	109

Bioassay records from PubChem.
